Assay results from different studies.
Target: Serine/threonine-protein kinase PAK 4 (PAK4, Homo sapiens, UniProt O96013)

SMILES | assay | setting | measurement | result
O=C(CSc1nc2nccnc2c(=O)n1CCc1ccccc1)Nc1nccs1 | enzyme activity, inhibitor | 10 µM | inhibition | 2%
C[C@@H]1CN(c2cc(-c3n[nH]c4ccc(OC5(C)CC5)cc34)ncn2)C[C@H](C)O1 | cell-free assay, competition with immobilised ligand | 0.1 µM | remaining binding | 97%
Oc1cccc(-c2nc(N3CCOCC3)c3oc4ncccc4c3n2)c1 | enzyme activity, inhibitor | 10 µM | remaining activity | 70%
COc1cc(/C=C/C(=O)CC(=O)/C=C/c2ccc(O)c(OC)c2)ccc1O | enzyme activity, inhibitor | 1 µM | activity vs control | 78%
Cc1cc(NC(=O)c2cccc3cc(-c4cccc5[nH]nc(N)c45)ccc23)ccc1F | enzyme activity, inhibitor | 0.1 µM | activity vs control | 97%
CC(C)(C)c1nc(-c2cccc(NS(=O)(=O)c3c(F)cccc3F)c2F)c(-c2ccnc(N)n2)s1 | enzyme activity, inhibitor, radiometric | 1 µM | remaining activity | 68%
COc1cc2ncnc(Nc3ccc(F)c(Cl)c3)c2cc1OCCCN1CCOCC1 | cell-free assay | 0.5 µM | remaining signal | 90.2%
CNC(=O)c1cc(Oc2ccc(NC(=O)Nc3ccc(Cl)c(C(F)(F)F)c3)cc2)ccn1 | enzyme activity, inhibitor | 0.3 µM | inhibition | -11%
O=C1NC(c2ccccn2)Sc2ccccc21 (stereo not shown) | cell-free assay, competition with immobilised ligand | 1 µM | remaining binding | 84%
Cc1ccc(C(=O)NCc2ccsc2)cc1C#Cc1cn(C(C)C)c2ncnc(N)c12 | enzyme activity, inhibitor | 1 µM | activity vs control | 102%
Cc1ccc(Nc2nccc(N(C)c3ccc4c(C)n(C)nc4c3)n2)cc1S(N)(=O)=O | enzyme activity, inhibitor | 10 µM | inhibition | 35%
Cc1[nH]c(/C=C2\C(=O)Nc3ccc(F)cc32)c(C)c1C(=O)N[C@H]1CCN(C(=O)N(C)C)C1 | enzyme activity, inhibitor | 1 µM | remaining activity | 105%
CCc1ccccc1C(=O)Nc1n[nH]c2c(C)c(F)c(C3C(C#N)=C(C)N(C)C(C)=C3C#N)cc12 | cell-free assay, competition with immobilised ligand | 1 µM | remaining binding | 100%
Oc1ccc(-c2nc(-c3ccncc3)c(-c3ccc(F)cc3)[nH]2)cc1 | cell-free assay | 0.5 µM | remaining signal | 98.6%
COc1cc(-c2cc(-c3ccc(N4CCNCC4)cc3)cnc2C)cc(OC)c1OC | enzyme activity, inhibitor | 1 µM | inhibition | 4%
CCN(CC)CCNC(=O)c1c(C)[nH]c(/C=C2\C(=O)Nc3ccc(F)cc32)c1C | enzyme activity, inhibitor | 0.3 µM | inhibition | -9%
COc1cc(Cl)c(C(=O)N[C@@H](CN[C@H]2CC[C@@H](N)CC2)Cc2ccc(C#N)cc2)cc1-c1ccc(CN[C@H](C)c2ccc(C)cc2)o1 | enzyme activity, inhibitor | 1 µM | remaining activity | 102%

SMILES | assay | setting | measurement | result
c1ccc(N2CCN(Cc3nc4ccccc4[nH]3)CC2)nc1 | cell-free assay, competition with immobilised ligand | 1 µM | remaining binding | 93%
CCCS(=O)(=O)Nc1ccc(F)c(C(=O)c2c[nH]c3ncc(-c4ccc(Cl)cc4)cc23)c1F | enzyme activity, inhibitor | 1 µM | inhibition | < 10%
CN(c1ccnc(CNc2nc(Nc3ccc4c(c3)CC(=O)N4)ncc2C(F)(F)F)n1)S(C)(=O)=O | cell-free assay, competition with immobilised ligand | 1 µM | remaining binding | 52%
CN(c1ncccc1CNc1nc(Nc2ccc3c(c2)CC(=O)N3)ncc1C(F)(F)F)S(C)(=O)=O | enzyme activity, inhibitor | 1 µM | inhibition | 88.5%
O=C(Nc1cnn(-c2csc(C(=O)NC3COC3)c2)c1)Nc1c(F)cccc1Cl | enzyme activity, inhibitor | 5 µM | remaining activity | 107%
CCN(CC)CCNC(=O)c1c(C)[nH]c(/C=C2\C(=O)Nc3ccc(F)cc32)c1C | enzyme activity, inhibitor | 1 µM | remaining activity | 82%
O=C(Nc1cnn(-c2csc(C(=O)NC3COC3)c2)c1)Nc1ccccc1Cl | enzyme activity, inhibitor | 5 µM | remaining activity | 98.9%
C=CC(=O)Nc1cc(Nc2nccc(Nc3cc(Cl)c(F)cc3C(C)(C)O)n2)c(OC)cc1N1CC[C@@H](N(C)C)C1 | enzyme activity, inhibitor | 1 µM | inhibition | 5%
COc1cc(Nc2cnc(C#N)c(O[C@H](C)CN(C)C)n2)ncc1-c1cnn(C)c1 | enzyme activity, inhibitor, radiometric | 10 µM | remaining activity | 70%
CCC(=O)N[C@H]1CC[C@@H](C(=O)N(C)c2ccc(-c3nc4ccccc4o3)cc2)C1 | cell-free assay, competition with immobilised ligand | 1 µM | remaining binding | 100%
O=C1Nc2ccc(Cl)cc2C1=Cc1cc(Cl)c(O)c(Cl)c1 | cell-free assay | 0.5 µM | remaining signal | 88.7%
FC(F)(F)Oc1cccc(-c2cnc3ccc(-c4ccncc4)nn23)c1 | enzyme activity, inhibitor, radiometric | 5 µM | activity vs control | 64%
CC(C)(C)C(=O)c1sc(NC2CCCCC2)nc1N | enzyme activity, inhibitor | 10 µM | remaining activity | 88%
CN(C(=O)c1ccccc1)c1cc(N(C)c2ccc3c(c2)CCc2ccc(C(=O)NCCN4CCOCC4)cc2C3=O)ccc1F | cell-free assay, competition with immobilised ligand | 1 µM | remaining binding | 83%
FC(F)c1nc2ccccc2n1-c1nc(N2CCOCC2)nc(N2CCOCC2)n1 | enzyme activity, inhibitor | 10 µM | remaining activity | 92%
COc1cc(-c2cn(C3CCc4c(F)cccc4N(CC(F)(F)F)C3=O)nn2)ccc1-n1cnc(C)c1 (stereo not shown) | cell-free assay, competition with immobilised ligand | 1 µM | remaining binding | 99%
CS(=O)(=O)CCNCc1ccc(-c2ccc3ncnc(Nc4ccc(OCc5cccc(F)c5)c(Cl)c4)c3c2)o1 | cell-free assay | 0.5 µM | remaining signal | 89.9%
